From ChEMBL document CHEMBL3244382, “Structural requirements for antileukemic activity among the naturally occurring and semisynthetic maytansinoids” (J Med Chem, 1978)
≈ marks a conversion by molar mass, not a printed value. Calls of active or inactive are those of the source.

Assays:
Mus musculus [1] = assay: Toxicity in PS mouse allografted with mouse P388 cells assessed as change in body weight at 3.1 ug/kg relative to control; format: organism-based; details: in vivo, 0.0031 mg/kg
Procedure, shortened: (§1)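 P388 (PS) leukemia in mice, 6 mice per dose group. Weight change is the difference in grams between treated and control animals. Survivors are recorded on toxicity day, normally 4 days after the first injection.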

Mus musculus [2] = assay: Toxicity in PS mouse allografted with mouse P388 cells assessed as change in body weight at 0.8 ug/kg relative to control; format: organism-based; details: in vivo, 0.0008 mg/kg
Procedure, shortened: (§2)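 PS (P388 leukemia) mice, six per dose group. Toxicity read as the difference in grams between the weights of treated and control animals.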

Mus musculus [3] = assay: Toxicity in PS mouse allografted with mouse P388 cells assessed as change in body weight at 0.4 ug/kg relative to control; format: organism-based; details: in vivo, 0.0004 mg/kg; procedure, shortened: as §2
Mus musculus [4] = assay: Toxicity in PS mouse allografted with mouse P388 cells assessed as change in body weight at 0.2 ug/kg relative to control; format: organism-based; details: in vivo, 0.0002 mg/kg; procedure, shortened: as §2
Mus musculus [5] = assay: Toxicity in PS mouse allografted with mouse P388 cells assessed as survival at 50 ug/kg after 4 days; format: organism-based; details: in vivo, 0.05 mg/kg, 96 h
Procedure, shortened: (§3)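 PS (P388) leukemic mice, six started per dose group. Toxicity scored as survivors on the toxicity day over the number of mice started. The toxicity day is normally 4 days after the first injection.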

Mus musculus [6] = assay: Toxicity in PS mouse allografted with mouse P388 cells assessed as survival at 100 ug/kg after 4 days; format: organism-based; details: in vivo, 0.1 mg/kg, 96 h; procedure, shortened: as §3
Mus musculus [7] = assay: Toxicity in PS mouse allografted with mouse P388 cells assessed as survival at 25 ug/kg after 4 days; format: organism-based; details: in vivo, 0.025 mg/kg, 96 h; procedure, shortened: as §3
Mus musculus [8] = assay: Toxicity in PS mouse allografted with mouse P388 cells assessed as survival at 12.5 ug/kg after 4 days; format: organism-based; details: in vivo, 0.0125 mg/kg, 96 h; procedure, shortened: as §3
Mus musculus [9] = assay: Toxicity in PS mouse allografted with mouse P388 cells assessed as survival at 3.1 ug/kg after 4 days; format: organism-based; details: in vivo, 0.0031 mg/kg, 96 h; procedure, shortened: as §3
Mus musculus [10] = assay: Toxicity in PS mouse allografted with mouse P388 cells assessed as survival at 0.8 ug/kg after 4 days; format: organism-based; details: in vivo, 0.0008 mg/kg, 96 h; procedure, shortened: as §3
Mus musculus [11] = assay: Toxicity in PS mouse allografted with mouse P388 cells assessed as survival at 0.4 ug/kg after 4 days; format: organism-based; details: in vivo, 0.0004 mg/kg, 96 h; procedure, shortened: as §3
Mus musculus [12] = assay: Toxicity in PS mouse allografted with mouse P388 cells assessed as survival at 0.2 ug/kg after 4 days; format: organism-based; details: in vivo, 0.0002 mg/kg, 96 h; procedure, shortened: as §3
Mus musculus [13] = assay: Toxicity in PS mouse allografted with mouse P388 cells assessed as survival at 6.3 ug/kg after 4 days; format: organism-based; details: in vivo, 0.0063 mg/kg, 96 h; procedure, shortened: as §3
Mus musculus [14] = assay: Toxicity in PS mouse allografted with mouse P388 cells assessed as survival at 1.1 ug/kg after 4 days; format: organism-based; details: in vivo, 0.0011 mg/kg, 96 h; procedure, shortened: as §3
Mus musculus [15] = assay: Toxicity in PS mouse allografted with mouse P388 cells assessed as change in body weight at 100 ug/kg relative to control; format: organism-based; details: in vivo, 0.1 mg/kg; procedure, shortened: as §1
Mus musculus [16] = assay: Toxicity in PS mouse allografted with mouse P388 cells assessed as change in body weight at 50 ug/kg relative to control; format: organism-based; details: in vivo, 0.05 mg/kg; procedure, shortened: as §1
Mus musculus [17] = assay: Toxicity in PS mouse allografted with mouse P388 cells assessed as change in body weight at 25 ug/kg relative to control; format: organism-based; details: in vivo, 0.025 mg/kg; procedure, shortened: as §1
Mus musculus [18] = assay: Toxicity in PS mouse allografted with mouse P388 cells assessed as change in body weight at 12.5 ug/kg relative to control; format: organism-based; details: in vivo, 0.0125 mg/kg; procedure, shortened: as §1
Mus musculus [19] = assay: Toxicity in PS mouse allografted with mouse P388 cells assessed as change in body weight at 6.3 ug/kg relative to control; format: organism-based; details: in vivo, 0.0063 mg/kg; procedure, shortened: as §1
Mus musculus [20] = assay: Toxicity in PS mouse allografted with mouse P388 cells assessed as change in body weight at 1.1 ug/kg relative to control; format: organism-based; details: in vivo, 0.0011 mg/kg; procedure, shortened: as §1
P388 [21] = assay: Antitumor activity against mouse P388 cells allografted in PS mouse assessed as median survival time at 100 ug/kg relative to control; format: functional
Procedure, shortened: (§4)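 P388 leukemia (PS) in mice, six mice started per dose group. Read-out is T/C: median survival time of the treated group divided by that of the untreated control group, expressed as a percent. The NIH protocol counts a compound as active when T/C > 125%.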

P388 [22] = assay: Antitumor activity against mouse P388 cells allografted in PS mouse assessed as median survival time at 50 ug/kg relative to control; format: functional; procedure, shortened: as §4
P388 [23] = assay: Antitumor activity against mouse P388 cells allografted in PS mouse assessed as median survival time at 25 ug/kg relative to control; format: functional; procedure, shortened: as §4
P388 [24] = assay: Antitumor activity against mouse P388 cells allografted in PS mouse assessed as median survival time at 12.5 ug/kg relative to control; format: functional; procedure, shortened: as §4
P388 [25] = assay: Antitumor activity against mouse P388 cells allografted in PS mouse assessed as median survival time at 3.1 ug/kg relative to control; format: functional; procedure, shortened: as §4
P388 [26] = assay: Antitumor activity against mouse P388 cells allografted in PS mouse assessed as median survival time at 0.8 ug/kg relative to control; format: functional; procedure, shortened: as §4
P388 [27] = assay: Antitumor activity against mouse P388 cells allografted in PS mouse assessed as median survival time at 0.4 ug/kg relative to control; format: functional; procedure, shortened: as §4
P388 [28] = assay: Antitumor activity against mouse P388 cells allografted in PS mouse assessed as median survival time at 0.2 ug/kg relative to control; format: functional; procedure, shortened: as §4
P388 [29] = assay: Antitumor activity against mouse P388 cells allografted in PS mouse assessed as median survival time at 6.3 ug/kg relative to control; format: functional; procedure, shortened: as §4
P388 [30] = assay: Antitumor activity against mouse P388 cells allografted in PS mouse assessed as median survival time at 1.1 ug/kg relative to control; format: functional; procedure, shortened: as §4
KB = assay: Cytotoxicity against human KB cells; format: functional; details: read-out: ED50 (the source's name)
Tubulin (Homo sapiens) = Tubulin (Homo sapiens) (UniProt P68371+Q9H4B7+P0DPH7+P68366+Q13509+Q71U36+P04350+Q3ZCM7+P07437+P68363+Q9BQE3+Q6PEY2+Q13885+Q9BVA1+Q9BUF5); assay: Inhibition of brain tubulin polymerization (unknown origin) at 37 degC by spectrophotometry
Paracentrotus lividus = assay: Antimitotic activity against sea urchin eggs assessed as drug level causing inhibition of mitosis; format: functional; details: Egg

**Q.** Which results are given for `COc1cc2cc(c1Cl)N(C)C(=O)/C=C/[C@]1(C)O[C@H]1[C@H](C)[C@@H]1C[C@@](O)(NC(=O)O1)[C@H](OC)/C=C/C=C(\C)C2`?
**A.** Activity (Mus musculus [1]): 0.4 g; Activity (Mus musculus [2]): 2.8 g; Activity (Mus musculus [3]): 2.5 g; Activity (Mus musculus [4]): 2.1 g; Activity (Mus musculus [5]): Non-toxic; Activity (Mus musculus [6]): Non-toxic; Activity (Mus musculus [7]): Non-toxic; Activity (Mus musculus [8]): Non-toxic; Activity (Mus musculus [9]): Non-toxic; Activity (Mus musculus [10]): Non-toxic; Activity (Mus musculus [11]): Non-toxic; Activity (Mus musculus [12]): Non-toxic; Activity (Mus musculus [13]): Non-toxic; Activity (Mus musculus [14]): Non-toxic; Activity (Mus musculus [15]): 1 g; Activity (Mus musculus [16]): 2.6 g; Activity (Mus musculus [17]): 1.7 g; Activity (Mus musculus [18]): 1 g; Activity (Mus musculus [19]): 0.3 g; Activity (Mus musculus [20]): 2 g; T/C (P388 [21]): 110%; T/C (P388 [22]): <80%; T/C (P388 [23]): <80%; T/C (P388 [24]): <80%; T/C (P388 [25]): 90%; T/C (P388 [26]): 90%; T/C (P388 [27]): 90%; T/C (P388 [28]): 90%; T/C (P388 [29]): <80%; T/C (P388 [30]): 90%; EC50 (KB): 0.025 µg/mL (≈ 0.0457 µM); inhibition (Tubulin (Homo sapiens)): Active; Activity (Paracentrotus lividus): 1 µM
